Results: ChEMBL document CHEMBL4196194, “De Novo Design of α-Helical Lipopeptides Targeting Viral Fusion Proteins: A Promising Strategy for Relatively Broad-Spectrum Antiviral Drug Discovery” (J Med Chem, 2018)
pEC50: −log10 of the molar value. Values after ≈ are worked out from the molar mass of the structure shown. Active and inactive are the calls of the source. No cut-off for these calls is given here. Where a SMILES comes first, the peptide text is derived from it. [ ]: non-standard residue; d: D form. The star is where a group is joined. Palmitoyl = CCCCCCCCCCCCCCCC(=O)*; βAla = NCCC(=O)O

How the values were obtained:
[1] = Cytotoxicity in MDCK cells assessed as reduction in cell viability incubated for 72 hrs by cell-titer-Glo cell viability assay; assay type: cell-based, Canis lupus familiaris; details: dog
[2] = Selectivity index, ratio of CC50 for cytotoxicity in MDCK cells to EC50 for antiviral activity against Influenza A virus (A/Hong Kong/8/1968([…])) infected in HEK293T cells; assay type: toxicity, cell-based; details: dog
[3] = tested on: Influenza A virus; assay: Inhibition of influenza A virus infected in MDCK cells assessed as inhibition of viral load treated with compound at 0 to 2 hrs post-infection by RT-qPCR method based time of addition assay; assay type: functional
Summary of the method: (§1)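 MDCK cells (2.0 × 10^5/well) washed with PBS, virus adsorbed (MOI 0.05) 60 min at 4 °C, washed, then compound present only during 0–10, 0–2, 2–5, 5–8 or 8–10 h postinfection; cultured in fresh medium to 10 h, total RNA extracted, viral load by absolute one-step RT-qPCR; triplicate, versus PBS control.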

[4] = tested on: Influenza A virus; assay: Binding affinity to influenza A virus hemagglutinin 2 synthetic peptide N66 assessed as changes in alpha-helical structures at 10 uM at pH 5 by CD spectroscopy
Summary of the method: (§2)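 Peptides at 10 μM final. HR1P incubated with test peptide 30 min at 25 °C in 10 mM phosphate, pH 7.4; N66 30 min at 30 °C in 10 mM sodium acetate/10 mM sodium phosphate/150 mM NaCl, pH 5.0; measured at 25 °C. Mean residue ellipticity; helicity from −33000 deg cm2 dmol−1 = 100%.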

[5] = target: Hemagglutinin (Influenza A virus (A/Puerto Rico/8/1934(H1N1))) (UniProt P03452); assay: Inhibition of Influenza A virus (A/Puerto Rico/8/1934(H1N1)) Hemagglutinin 2-mediated hemolysis of chicken erythrocytes at acidic pH conditions
Sequence of Hemagglutinin (Influenza A virus (A/Puerto Rico/8/1934(H1N1))) (P03452 whole entry): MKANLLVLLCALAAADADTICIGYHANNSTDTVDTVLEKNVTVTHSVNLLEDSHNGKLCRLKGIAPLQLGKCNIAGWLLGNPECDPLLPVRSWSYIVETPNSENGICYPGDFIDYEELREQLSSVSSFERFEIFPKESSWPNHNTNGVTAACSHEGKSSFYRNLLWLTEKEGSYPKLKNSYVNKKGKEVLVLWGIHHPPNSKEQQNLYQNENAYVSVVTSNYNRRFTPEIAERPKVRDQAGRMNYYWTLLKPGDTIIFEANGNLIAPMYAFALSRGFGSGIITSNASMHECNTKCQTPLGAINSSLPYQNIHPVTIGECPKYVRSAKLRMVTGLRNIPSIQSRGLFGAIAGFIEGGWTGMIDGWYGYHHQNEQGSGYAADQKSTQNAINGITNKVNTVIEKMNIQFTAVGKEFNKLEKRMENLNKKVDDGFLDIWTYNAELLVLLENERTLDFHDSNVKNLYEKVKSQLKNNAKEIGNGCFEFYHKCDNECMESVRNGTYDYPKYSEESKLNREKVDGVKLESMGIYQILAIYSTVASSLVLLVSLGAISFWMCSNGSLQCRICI

[6] = tested on: Influenza A virus; assay: Antiviral activity against influenza A virus Hong Kong/8/1968(H3N2) infected in HEK293T cells assessed as inhibition of viral replicon activity incubated for 30 hrs by dual-Glo luciferase assay; assay type: functional, organism-based; details: HEK-293T
Summary of the method: (§3)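 HEK293T cells (2.5 × 10^4/well) transfected with plasmids for NP, PB1, PB2, PA plus p0LN-S-Luc firefly and pRL-SV40 Renilla reporters; serially diluted compound added 6 h post-transfection, luciferase read after 30 h by Dual-Glo. Activity = firefly/Renilla ratio; % inhibition normalized to positive and negative controls, curve-fitted; three independent measurements.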

[7] = tested on: Middle East respiratory syndrome-related coronavirus; assay: Binding affinity to MERS-CoV spike protein synthetic peptide HR1P assessed as melting temperature at 10 uM at pH 7.4 by CD spectroscopy
Summary of the method: (§4)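 Thermal unfolding by CD at 222 nm, 10–90 °C at 2 °C/min. Samples held 10 μM peptide: for HR1P in 10 mM phosphate pH 7.4; for N66 in 10 mM sodium acetate with 10 mM sodium phosphate and 150 mM NaCl, pH 5.0.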

[8] = tested on: Influenza A virus; assay: Binding affinity to influenza A virus hemagglutinin 2 synthetic peptide N66 assessed as melting temperature at 10 uM at pH 5 by CD spectroscopy; summary of the method: as §4
[9] = tested on: Influenza A virus; details: Hong Kong/8/1968(H3N2), 0.1 to 1000 uM
[10] = AUC (0 to t) in Sprague-Dawley rat at 5 mg/kg, iv administered as single dose by LC-MS/MS analysis; assay type: ADME, organism-based; details: in vivo
[11] = tested on: Influenza B virus; assay: Antiviral activity against Influenza B virus (B/Lee/40); assay type: functional, organism-based; details: B/Lee/1940
[12] = tested on: Influenza A virus; assay: Antiviral activity against Influenza A virus (A/Puerto Rico/8/1934(H1N1)) infected in HEK293T cells assessed as inhibition of viral replicon activity incubated for 30 hrs by dual-Glo luciferase assay; assay type: functional, organism-based; details: HEK-293T; summary of the method: as §3
[13] = tested on: Influenza A virus; assay: Inhibition of influenza A virus infected in MDCK cells assessed as inhibition of viral load treated with compound at 8 to 10 hrs post-infection by RT-qPCR method based time of addition assay; assay type: functional, organism-based; summary of the method: as §1
[14] = Half life in Sprague-Dawley rat at 5 mg/kg, iv administered as single dose by LC-MS/MS analysis; assay type: ADME, organism-based; details: in vivo
[15] = Solubility in pure water at 2 mg by HPLC-UV method; assay type: physicochemical
[16] = tested on: Middle East respiratory syndrome-related coronavirus; assay: Binding affinity to MERS-CoV spike protein synthetic peptide HR1P at pH 7.4 by sedimentation velocity analysis
Summary of the method: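 Complexes at 150 μM final: with HR1P 30 min at 25 °C in 10 mM phosphate pH 7.4; with N66 30 min at 30 °C in sodium acetate/phosphate/NaCl pH 5.0. Sedimentation velocity at 280 nm, 3000 then 60000 rpm, 25 °C; c(s) distribution and molecular weight derived.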

[17] = tested on: Influenza A virus; assay: Inhibition of influenza A virus infected in MDCK cells assessed as inhibition of viral load treated with compound at 5 to 8 hrs post-infection by RT-qPCR method based time of addition assay; assay type: functional, organism-based; summary of the method: as §1
[18] = Cmax in Sprague-Dawley rat at 5 mg/kg, iv administered as single dose by LC-MS/MS analysis; assay type: ADME, organism-based; parameters: dose 5 mg/kg, route intravenous; details: in vivo
[19] = tested on: Influenza A virus; details: A/Puerto Rico/8/1934(H1N1), 0.1 to 1000 uM
[20] = tested on: Middle East respiratory syndrome-related coronavirus; assay: Antiviral activity against MERS-CoV pseudovirus infected in human HuH7 cells treated with 30 mins pre-treated pseudovirus/compopund mixture and measured after 48 hrs by luciferase reporter assay; assay type: functional, organism-based
Summary of the method: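 Serially diluted peptide premixed with MERS-CoV pseudovirus 30 min at 37 °C, then added to Huh-7 cells; medium replaced at 12 h postinfection and cells cultured a further 48 h at 37 °C before luciferase read-out.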

[21] = tested on: Rattus norvegicus; assay: Clearance in Sprague-Dawley rat at 5 mg/kg, iv administered as single dose by LC-MS/MS analysis; assay type: ADME, organism-based; details: in vivo
[22] = Cytotoxicity in human HuH7 cells assessed as reduction in cell viability incubated for 48 hrs by CCK8 assay; assay type: cell-based, Huh-7
Summary of the method: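 Huh-7 cells (1 × 10^5 cells/mL suspension seeded) grown 12 h at 37 °C, 5% CO2, then serially diluted peptide added for 48 h; untreated blank and Triton X-100 controls. CCK-8 added for 2 h, absorbance at 450 nm.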

[23] = tested on: Middle East respiratory syndrome-related coronavirus; assay: Binding affinity to MERS-CoV spike protein synthetic peptide HR1P assessed as changes in alpha-helical structures at 10 uM at pH 7.4 by CD spectroscopy; summary of the method: as §2
[24] = tested on: Influenza A virus; assay: Antiviral activity against influenza A virus assessed as inhibition of viral replicon activity up to 100 uM incubated for 30 hrs by firefly luciferase reporter gene assay; assay type: functional, organism-based; summary of the method: as §3
[25] = tested on: Influenza A virus; assay: Inhibition of influenza A virus infected in MDCK cells assessed as inhibition of viral load treated with compound at 2 to 5 hrs post-infection by RT-qPCR method based time of addition assay; assay type: functional, organism-based; summary of the method: as §1
[26] = tested on: Influenza A virus; assay: Binding affinity to influenza A virus hemagglutinin 2 synthetic peptide N66 at 75 uM incubated for 30 mins by Coomassie blue R250 staining based native polyacrylamide gel electrophoresis method
Summary of the method: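 Equimolar mix with N66 (150 μM each) in sodium acetate/phosphate/NaCl pH 5.0, 30 min at 30 °C; neutralized with 200 mM Tris pH 8.5, diluted 1:1 in Tris-glycine sample buffer, run on 15% Tris-glycine gel, running buffer pH 8.8 (90 V then 150 V, 2.5 h); Coomassie R250 stain.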

CCCCCCCCCCCCCCCC(=O)NCCCC[C@H](NC(=O)CCNC(=O)[C@H](CCCCN)NC(=O)[C@H](CCCCN)NC(=O)[C@H](CCC(N)=O)NC(=O)[C@@H](NC(=O)[C@H](CCC(=O)O)NC(=O)[C@H](CCC(=O)O)NC(=O)[C@@H](NC(=O)[C@H](CCCCN)NC(=O)[C@H](CCCCN)NC(=O)[C@H](CCC(N)=O)NC(=O)[C@@H](NC(=O)[C@H](CCC(=O)O)NC(=O)[C@H](CCC(=O)O)NC(=O)[C@@H](NC(=O)[C@H](CCCCN)NC(=O)[C@H](CCCCN)NC(=O)[C@H](CCC(N)=O)NC(=O)[C@@H](NC(=O)[C@H](CCC(=O)O)NC(=O)[C@H](CCC(=O)O)NC(=O)[C@@H](NC(=O)[C@H](CCCCN)NC(=O)[C@H](CCCCN)NC(=O)[C@H](CCC(N)=O)NC(=O)[C@@H](NC(=O)[C@H](CCC(=O)O)NC(=O)[C@H](CCC(=O)O)NC(=O)[C@@H](NC(=O)[C@H](CCCCN)NC(=O)[C@H](CCCCN)NC(=O)[C@H](CCC(N)=O)NC(=O)[C@@H](NC(=O)[C@H](CCC(=O)O)NC(=O)[C@H](CCC(=O)O)NC(=O)[C@@H](NC(C)=O)[C@@H](C)CC)[C@@H](C)CC)[C@@H](C)CC)[C@@H](C)CC)[C@@H](C)CC)[C@@H](C)CC)[C@@H](C)CC)[C@@H](C)CC)[C@@H](C)CC)[C@@H](C)CC)C(N)=O (Ac-IEEIQKKIEEIQKKIEEIQKKIEEIQKKIEEIQKK[βAla]K(Palmitoyl)-NH2)
CC50 at 72 h [1]: > 100 µM | selectivity ratio [2]: > 143 | inhibition (INH) [3]: 60% | Activity [4]: Active | inhibition [5]: Active | pEC50 [6]: 6.15 | Tm [7]: > 90 °C | Tm [8]: 83.1 °C | inhibition [9]: inactive | AUC(0-t) [10]: 235 µg·h/mL | pEC50 [11]: 5.73 | pEC50 [12]: 5.76 | inhibition [13]: inactive | half-life [14]: 6.6 h | solubility [15]: 8870 µg/mL (≈ 1830 µM) | Activity [16]: Active | inhibition [17]: inactive | Cmax [18]: 97.6 µg/mL | inhibition [19]: inactive | Activity [20]: Active | CL [21]: 0.345 mL/min/kg | CC50 at 48 h [22]: > 100 µM | Activity [23]: Active | inhibition [24]: inactive | inhibition [25]: inactive | Activity [26]: Active
